In ChEMBL document CHEMBL3112397, “Antitrypanosomal structure-activity-relationship study of synthetic cynaropicrin derivatives” (Bioorg Med Chem Lett, 2014):

How the values were obtained:
L6 = assay: Cytotoxicity against rat L6 cells after 70 hrs by alamar blue assay; format: cell-based; settings: L6, 70 h
Outline: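 Rat skeletal myoblasts (L6) were kept in RPMI 1640 with L-glutamine, 5.95 g/L HEPES, 2 g/L NaHCO3 and 10% FBS at 37 °C in 5% CO2, seeded at 4000 cells/well, then given fresh medium 24 h later with or without serial threefold drug dilutions. Podophyllotoxin served as reference. After 70 h, Alamar Blue was added for 2 h more and read at ex 536/em 588 nm. IC50 came from sigmoidal curves, ≥3 independent repeats.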

[1] = Selectivity index, ratio of IC50 for rat L6 cells to IC50 for Trypanosoma brucei rhodesiense STIB 900; format: toxicity, cell-based; settings: read-out: Ratio IC50
Outline: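 SI was calculated as IC50 in L6 cells divided by IC50 against T. b. rhodesiense, with both values from the Alamar Blue assays.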

[2] = tested on: Trypanosoma brucei rhodesiense; assay: Antitrypanosomal activity against bloodstream form of Trypanosoma brucei rhodesiense STIB 900 after 70 hrs by alamar blue assay; format: functional, organism-based; settings: STIB 900, 70 h
Outline: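 T. b. rhodesiense STIB 900 bloodstream forms were grown at 37 °C in humidified 5% CO2 in MEM with Earle's salts plus 0.2 mM 2-mercaptoethanol, 1 mM sodium pyruvate, 0.5 mM hypoxanthine and 15% heat-inactivated horse serum. Serial threefold dilutions were tested with Alamar Blue read-out (ex 536/em 588 nm). IC50 was taken from sigmoidal growth-inhibition curves over at least three independent repeats (mean ± SEM).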

SMILES	IC50 [2] [nM]	IC50 (L6) [nM]	selectivity ratio [1]
C=C(COC(C)=O)C(=O)O[C@H]1CC(=C)[C@@H]2C[C@H](OC(C)=O)C(=C)[C@@H]2[C@H]2OC(=O)C(=C)[C@@H]21	2130	4940	2.3
C=C1C(=O)O[C@@H]2[C@H]3C(=C)[C@@H](O)C[C@H]3C(=C)C[C@H](O)[C@@H]12 [DESACYLCYNAROPICRIN]	4920	4940	1
C=C(CO)C(=O)O[C@H]1CC(=C)[C@@H]2C[C@H](O)C(=C)[C@@H]2[C@H]2OC(=O)C(=C)[C@@H]21 [CYNAROPICRIN]	280	2190	7.8

Now from value to molecule, other results behind:

IC50 [2] [nM]	SMILES	IC50 (L6) [nM]	selectivity ratio [1]
1860	C=C(COC(C)=O)C(=O)O[C@H]1CC(=C)[C@@H]2C[C@H](O)C(=C)[C@@H]2[C@H]2OC(=O)C(=C)[C@@H]21	6390	3.4
480	C=C(COCOC)C(=O)O[C@H]1CC(=C)[C@@H]2C[C@H](OCOC)C(=C)[C@@H]2[C@H]2OC(=O)C(=C)[C@@H]21	170	0.4
170	C=C(C)C(=O)O[C@H]1CC(=C)[C@@H]2C[C@H](O)C(=C)[C@@H]2[C@H]2OC(=O)C(=C)[C@@H]21 [AGUERIN B]	330	1.9
2210	C=C1C(=O)O[C@@H]2[C@H]3C(=C)[C@@H](OCOC)C[C@H]3C(=C)C[C@H](O)[C@@H]12	860	0.4
340	C=C(C)C(=O)O[C@H]1CC(=C)[C@@H]2C[C@H](OCOC)C(=C)[C@@H]2[C@H]2OC(=O)C(=C)[C@@H]21	300	0.9
